Laboratory results from ChEMBL document CHEMBL2203189, “Synthesis and pharmacology of 1-alkyl-3-(1-naphthoyl)indoles: steric and electronic effects of 4- and 8-halogenated naphthoyl substituents” (Bioorg Med Chem, 2012).
Calls of active or inactive are those of the source.

Legend:
[1] = molecular target: Cannabinoid receptor 1 (Homo sapiens, UniProt P21554); experiment: Displacement of [3H]CP55940 from human CB1 receptor expressed in HEK293 cells after 1 hr by liquid scintillation spectrophotometry; type: cell-based
Chain of Cannabinoid receptor 1 (P21554 whole entry): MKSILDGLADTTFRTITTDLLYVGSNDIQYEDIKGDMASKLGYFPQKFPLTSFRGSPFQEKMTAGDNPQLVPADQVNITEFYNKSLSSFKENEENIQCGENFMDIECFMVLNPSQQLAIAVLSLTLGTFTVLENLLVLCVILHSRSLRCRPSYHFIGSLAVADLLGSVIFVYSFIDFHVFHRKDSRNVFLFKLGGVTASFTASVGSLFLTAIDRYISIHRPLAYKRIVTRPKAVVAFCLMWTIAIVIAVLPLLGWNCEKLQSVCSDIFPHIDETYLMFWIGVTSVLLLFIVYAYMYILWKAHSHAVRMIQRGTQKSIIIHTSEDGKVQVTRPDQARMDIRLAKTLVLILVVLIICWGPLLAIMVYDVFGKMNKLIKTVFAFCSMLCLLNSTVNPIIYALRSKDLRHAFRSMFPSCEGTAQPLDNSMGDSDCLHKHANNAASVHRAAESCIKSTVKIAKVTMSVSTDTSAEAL
Summary of the method: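 Membranes (50 µg) from HEK-293 cells stably expressing human CB1, cultured in DMEM/10% FBS. Incubated with 0.5 nM [3H]CP55,940 and test compound at 1 nM–10 µM in buffer with BSA (5 mg/mL), 1 h at 30 °C. Nonspecific binding defined with excess unlabelled CP55,940. Filtered through GF/B, then scintillation counting.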

[2] = molecular target: Cannabinoid receptor 2 (Homo sapiens, UniProt P34972); experiment: Displacement of [3H]CP55940 from human CB2 receptor expressed in CHO cells after 1 hr by liquid scintillation spectrophotometry; type: cell-based
Chain of Cannabinoid receptor 2 (P34972 whole entry): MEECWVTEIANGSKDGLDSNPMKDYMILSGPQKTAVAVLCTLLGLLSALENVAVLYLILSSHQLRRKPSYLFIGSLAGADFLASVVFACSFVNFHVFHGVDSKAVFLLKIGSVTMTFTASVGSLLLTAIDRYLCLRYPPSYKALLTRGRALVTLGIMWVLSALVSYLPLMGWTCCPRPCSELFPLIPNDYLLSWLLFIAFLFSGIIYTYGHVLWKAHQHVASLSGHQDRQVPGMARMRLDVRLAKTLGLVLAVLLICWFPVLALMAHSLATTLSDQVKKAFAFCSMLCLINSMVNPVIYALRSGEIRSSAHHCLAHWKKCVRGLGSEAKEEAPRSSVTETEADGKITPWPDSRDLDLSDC
Summary of the method: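 Membranes (50 µg) from CHO cells stably expressing human CB2, cultured in DMEM/10% fetal calf serum. Incubated with 0.5 nM [3H]CP55,940 and test compound at 1 nM–10 µM with BSA (5 mg/mL), 1 h at 30 °C. Nonspecific binding defined with excess unlabelled CP55,940. GF/B filtration, then scintillation counting.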

[3] = species on record: Homo sapiens; experiment: Selectivity ratio of Ki for human CB1 receptor to Ki for human CB2 receptor
[4] = tested on: Mus musculus; experiment: Locomotor activity in Harlan ICR mouse assessed as inhibition of activity level at 77 umol/kg, iv from 5 to 15 mins by spontaneous locomotor activity test relative to vehicle treated control; type: functional
Summary of the method: (§1)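 Male ICR mice, n = 6 per dose, single probe dose iv in emulphor–ethanol–saline 1:1:18. Photocell beam interruptions recorded over 10 min, at 5–15 min after dosing. Result given as % inhibition relative to the vehicle group.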

[5] = tested on: Mus musculus; experiment: Antinociceptive activity in Harlan ICR mouse assessed as latency to heat-induced tail flicking at 77 umol/kg, iv at 20 mins relative to control; type: functional
[6] = tested on: Mus musculus; experiment: Hypothermic activity in Harlan ICR mouse assessed as change in rectal temperature at 77 umol/kg, iv at 30 mins; type: functional
Summary of the method: (§2)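 Male ICR mice, n = 6 per dose. Single probe dose iv in emulphor–ethanol–saline 1:1:18. Rectal temperature taken with a thermistor probe at 25 mm depth before dosing and at 30 min. Result given as change from pre-injection value (°C).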

[7] = tested on: Mus musculus; experiment: Induction of catalepsy in Harlan ICR mouse at 77 umol/kg, iv at 40 mins measured for 5 mins by ring immobility test; type: functional
Summary of the method: (§3)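 Male ICR mice given a single iv probe dose in emulphor–ethanol–saline 1:1:18. At 40 min placed on a 5.5 cm ring raised 16 cm and observed for 5 min by blinded raters. Up to 5 escapes allowed; mice escaping before 2.5 min excluded. Immobility index = time motionless / 300 s × 100.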

[8] = tested on: Mus musculus; experiment: Locomotor activity in iv dosed Harlan ICR mouse from 5 to 15 mins by spontaneous locomotor activity test; type: functional
[9] = tested on: Mus musculus; experiment: Antinociceptive activity in iv dosed Harlan ICR mouse assessed as latency to heat-induced tail flicking at 20 mins; type: functional
Summary of the method: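 Male ICR mice, 18–25 g, n = 6 per dose. Multiple doses iv by tail vein in emulphor–ethanol–saline 1:1:18. Tail-flick latency at 20 min, 10 s cutoff, expressed as %MPE.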

[10] = tested on: Mus musculus; experiment: Locomotor activity in Harlan ICR mouse assessed as inhibition of activity level at 66 umol/kg, iv from 5 to 15 mins by spontaneous locomotor activity test relative to vehicle treated control; type: functional; summary of the method: as §1
[11] = tested on: Mus musculus; experiment: Locomotor activity in Harlan ICR mouse assessed as inhibition of activity level at 6.2 umol/kg, iv from 5 to 15 mins by spontaneous locomotor activity test relative to vehicle treated control; type: functional, organism-based
Summary of the method: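 Spontaneous activity in male ICR mice (18–25 g) after one iv tail-vein probe dose in 1:1:18 emulphor–ethanol–saline. Photocell beam interruptions (16 beams per chamber) recorded over 10 min, 5–15 min after dosing. Reported as % inhibition relative to the vehicle group. n = 6 per dose.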

[12] = tested on: Mus musculus; experiment: Hypothermic activity in iv dosed Harlan ICR mouse assessed as change in rectal temperature at 30 mins; type: functional; conditions: 0.5 h
[13] = tested on: Mus musculus; experiment: Induction of catalepsy in iv dosed Harlan ICR mouse at 40 mins measured for 5 mins by ring immobility test; type: functional
[14] = tested on: Mus musculus; experiment: Locomotor activity in Harlan ICR mouse assessed as inhibition of activity level at 74 umol/kg, iv from 5 to 15 mins by spontaneous locomotor activity test relative to vehicle treated control; type: functional; summary of the method: as §1
[15] = tested on: Mus musculus; experiment: Hypothermic activity in Harlan ICR mouse assessed as change in rectal temperature at 74 umol/kg, iv at 30 mins; type: functional; summary of the method: as §2
[16] = tested on: Mus musculus; experiment: Antinociceptive activity in Harlan ICR mouse assessed as latency to heat-induced tail flicking at 74 umol/kg, iv at 20 mins relative to control; type: functional
[17] = tested on: Mus musculus; experiment: Locomotor activity in Harlan ICR mouse assessed as inhibition of activity level at 83 umol/kg, iv from 5 to 15 mins by spontaneous locomotor activity test relative to vehicle treated control; type: functional; summary of the method: as §1
[18] = tested on: Mus musculus; experiment: Antinociceptive activity in Harlan ICR mouse assessed as latency to heat-induced tail flicking at 83 umol/kg, iv at 20 mins relative to control; type: functional
[19] = tested on: Mus musculus; experiment: Hypothermic activity in Harlan ICR mouse assessed as change in rectal temperature at 83 umol/kg, iv at 30 mins; type: functional; summary of the method: as §2
[20] = tested on: Mus musculus; experiment: Induction of catalepsy in Harlan ICR mouse at 83 umol/kg, iv at 40 mins measured for 5 mins by ring immobility test; type: functional; summary of the method: as §3
[21] = species on record: Mus musculus; experiment: Induction of catalepsy in mouse by ring immobility test; type: functional

CCCCCn1c(C)c(C(=O)c2ccc(Cl)c3ccccc23)c2ccccc21
Ki [1]: 8.9 nM
Ki [2]: 2.3 nM
Ratio Ki [3]: 4
inhibition in vivo at 77 µmol/kg [4]: 94%
Activity [5]: 100%
Activity [6]: -6.4%
Activity [7]: 88%

Cc1c(C(=O)c2cccc3ccccc23)c2cccc3c2n1[C@H](CN1CCOCC1)CO3 [WIN-552122]
ED50 [8]: 0.23 µmol/kg
ED50 [9]: 0.94 µmol/kg

CCCn1c(C)c(C(=O)c2cccc3cccc(I)c23)c2ccccc21
Ki [1]: 4290 nM
Ki [2]: 536 nM
Ratio Ki [3]: 8
inhibition [10]: inactive

CCCCCn1c(C)c(C(=O)c2cccc3cccc(I)c23)c2ccccc21
Ki [1]: 522 nM
Ki [2]: 13 nM
Ratio Ki [3]: 40
inhibition [11]: inactive

CCCCCn1cc(C(=O)c2cccc3cccc(I)c23)c2ccccc21
Ki [1]: 73 nM
Ki [2]: 3.3 nM
Ratio Ki [3]: 22
ED50 [8]: 1.8 µmol/kg
ED50 [9]: 1.3 µmol/kg
ED50 [12]: 6.4 µmol/kg
ED50 [13]: 3.6 µmol/kg

CCCn1cc(C(=O)c2ccc(Cl)c3ccccc23)c2ccccc21
Ki [1]: 93 nM
Ki [2]: 44 nM
Ratio Ki [3]: 2

CCCCCn1c(C)c(C(=O)c2cccc3cccc(Cl)c23)c2ccccc21
Ki [1]: 116 nM
Ki [2]: 19 nM
Ratio Ki [3]: 6.1
inhibition in vivo at 77 µmol/kg [4]: 84%
Activity [5]: 100%
Activity [6]: -5.5%
Activity [7]: 86%

CCCCCn1cc(C(=O)c2cccc3cccc(Br)c23)c2ccccc21
Ki [1]: 21 nM
Ki [2]: 5.4 nM
Ratio Ki [3]: 4
ED50 [8]: 1.4 µmol/kg
ED50 [9]: 1.8 µmol/kg
ED50 [12]: 2.4 µmol/kg
ED50 [13]: 3.7 µmol/kg

CCCn1c(C)c(C(=O)c2cccc3cccc(Br)c23)c2ccccc21
Ki [1]: > 10000 nM
Ki [2]: 278 nM
Ratio Ki [3]: > 36
inhibition in vivo at 74 µmol/kg [14]: 49%
Activity [15]: -2.3%
Activity [16]: 72%

CCCn1c(C)c(C(=O)c2ccc(Cl)c3ccccc23)c2ccccc21
Ki [1]: 187 nM
Ki [2]: 22 nM
Ratio Ki [3]: 9
inhibition in vivo at 83 µmol/kg [17]: 70%
Activity [18]: 100%
Activity [19]: -5.4%
Activity [20]: 70%

CCCCCn1c(C)c(C(=O)c2ccc(Br)c3ccccc23)c2ccccc21
Ki [1]: 14 nM
Ki [2]: 2.8 nM
Ratio Ki [3]: 5

CCCn1c(C)c(C(=O)c2cccc3cccc(Cl)c23)c2ccccc21
Ki [1]: > 10000 nM
Ki [2]: 174 nM
Ratio Ki [3]: > 57
inhibition in vivo at 83 µmol/kg [17]: 70%
Activity [18]: 42%
Activity [19]: -2.3%
Activity [20]: 15%

CCCCCn1cc(C(=O)c2ccc(Br)c3ccccc23)c2ccccc21
Ki [1]: 1.2 nM
Ki [2]: 1.1 nM
Ratio Ki [3]: 1

CCCn1c(C)c(C(=O)c2cccc3ccccc23)c2ccccc21
ED50 [8]: 18.7 µmol/kg
ED50 [9]: 84.7 µmol/kg
ED50 [12]: 99.1 µmol/kg
ED50 [21]: 87.2 µmol/kg

CCCn1c(C)c(C(=O)c2ccc(Br)c3ccccc23)c2ccccc21
Ki [1]: 373 nM
Ki [2]: 31 nM
Ratio Ki [3]: 12
inhibition in vivo at 74 µmol/kg [14]: 80%
Activity [15]: -5%
Activity [16]: 96%

CCCCCn1c(C)c(C(=O)c2ccc(I)c3ccccc23)c2ccccc21
Ki [1]: 14 nM
Ki [2]: 2.1 nM
Ratio Ki [3]: 7
ED50 [8]: 1.1 µmol/kg
ED50 [9]: 2.5 µmol/kg
ED50 [12]: 2.6 µmol/kg
ED50 [13]: 2.5 µmol/kg

CCCn1cc(C(=O)c2cccc3cccc(Br)c23)c2ccccc21
Ki [1]: > 10000 nM
Ki [2]: 192 nM
Ratio Ki [3]: > 52
inhibition in vivo at 77 µmol/kg [4]: 76%
Activity [5]: 9%
Activity [6]: -2%
Activity [7]: 5%

CCCCCn1cc(C(=O)c2cccc3ccccc23)c2ccccc21
Ratio Ki [3]: 3.2
ED50 [8]: 0.44 µmol/kg
ED50 [9]: 0.09 µmol/kg
ED50 [12]: 1.7 µmol/kg
ED50 [21]: 3 µmol/kg

CCCCCc1cc(O)c2c(c1)OC(C)(C)[C@@H]1CCC(C)=C[C@@H]21 [DRONABINOL]
ED50 [8]: 3.2 µmol/kg

CCCCCn1cc(C(=O)c2ccc(I)c3ccccc23)c2ccccc21
Ki [1]: 2.5 nM
Ki [2]: 1.3 nM
Ratio Ki [3]: 2
ED50 [8]: 0.3 µmol/kg
ED50 [9]: 0.45 µmol/kg
ED50 [12]: 0.19 µmol/kg
ED50 [13]: 0.38 µmol/kg

CCCCCn1cc(C(=O)c2ccc(F)c3ccccc23)c2ccccc21
Ki [1]: 7.2 nM
Ki [2]: 3.2 nM
Ratio Ki [3]: 2
ED50 [8]: < 0.08 µmol/kg
ED50 [9]: 0.14 µmol/kg
ED50 [12]: < 0.08 µmol/kg
ED50 [13]: 0.58 µmol/kg

CCCn1cc(C(=O)c2ccc(Br)c3ccccc23)c2ccccc21
Ki [1]: 161 nM
Ki [2]: 27 nM
Ratio Ki [3]: 6
inhibition in vivo at 77 µmol/kg [4]: 71%
Activity [5]: 75%
Activity [6]: -3.9%
Activity [7]: 26%

CCCCCn1c(C)c(C(=O)c2ccc(F)c3ccccc23)c2ccccc21
Ki [1]: 14 nM
Ki [2]: 2.2 nM
Ratio Ki [3]: 6
ED50 [8]: 0.38 µmol/kg
ED50 [9]: 0.48 µmol/kg
ED50 [12]: 0.54 µmol/kg
ED50 [13]: 0.99 µmol/kg
